Assay results from article PMC5607115 (ACS chemical neuroscience, 2017).
Like-named read-outs stand apart in the source and are kept apart here.

Assays:
[1] = liver microsomal stability; assay type: in vitro ADME; settings: Sprague-Dawley, rat, liver microsomes
How it was run: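 Sprague-Dawley rat liver microsomes in PBS with compound (0.5 µL of 2 mM DMSO stock) were preincubated 5 min at 37 °C. NADPH (10 mM stock) was added, then 60 min at 37 °C. Quenched with ice-cold CH3CN, centrifuged, quantified by LC-MS/MS as % peak area 60 vs 0 min. At least triplicate; verapamil positive control.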

major CNS targets = assay: GPCRome assays; assay type: cell-based; settings: NIH PDSP
LogP, shake flask method = assay type: physicochemical; settings: n-octanol/water
How it was run: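 Test compound (50 µL of 20 µM DMSO stock) was mixed with mutually pre-saturated n-octanol and water (475 µL each), vortexed 1 min and shaken overnight at 37 °C. Each phase was quantified by LC-MS/MS, and LogP was taken as log of the octanol/water amount ratio. Run in triplicate.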

[2] = pH stability in buffer solutions; assay type: physicochemical; settings: 60 min
How it was run: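 A DMSO stock (0.25 µmol/mL) was diluted 50 µL into 950 µL of 20 mM buffer: phosphate pH 7.4, boric acid-KCl-NaOH pH 9.4, or sodium acetate-KCl-HCl pH 5.0. Samples were held 1 h at 37 °C, and unchanged compound was measured by reversed-phase HPLC (CH3CN/H2O + 0.1% TFA).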

human mGlu3 = human mGlu3 (Homo sapiens, UniProt Q14832); assay: thallium flux GIRK functional assay, human mGlu3; assay type: cell-based; settings: for selectivity for mGlu2 over mGlu3: thallium flux GIRK assays
Chain of human mGlu3 (Q14832 23-879): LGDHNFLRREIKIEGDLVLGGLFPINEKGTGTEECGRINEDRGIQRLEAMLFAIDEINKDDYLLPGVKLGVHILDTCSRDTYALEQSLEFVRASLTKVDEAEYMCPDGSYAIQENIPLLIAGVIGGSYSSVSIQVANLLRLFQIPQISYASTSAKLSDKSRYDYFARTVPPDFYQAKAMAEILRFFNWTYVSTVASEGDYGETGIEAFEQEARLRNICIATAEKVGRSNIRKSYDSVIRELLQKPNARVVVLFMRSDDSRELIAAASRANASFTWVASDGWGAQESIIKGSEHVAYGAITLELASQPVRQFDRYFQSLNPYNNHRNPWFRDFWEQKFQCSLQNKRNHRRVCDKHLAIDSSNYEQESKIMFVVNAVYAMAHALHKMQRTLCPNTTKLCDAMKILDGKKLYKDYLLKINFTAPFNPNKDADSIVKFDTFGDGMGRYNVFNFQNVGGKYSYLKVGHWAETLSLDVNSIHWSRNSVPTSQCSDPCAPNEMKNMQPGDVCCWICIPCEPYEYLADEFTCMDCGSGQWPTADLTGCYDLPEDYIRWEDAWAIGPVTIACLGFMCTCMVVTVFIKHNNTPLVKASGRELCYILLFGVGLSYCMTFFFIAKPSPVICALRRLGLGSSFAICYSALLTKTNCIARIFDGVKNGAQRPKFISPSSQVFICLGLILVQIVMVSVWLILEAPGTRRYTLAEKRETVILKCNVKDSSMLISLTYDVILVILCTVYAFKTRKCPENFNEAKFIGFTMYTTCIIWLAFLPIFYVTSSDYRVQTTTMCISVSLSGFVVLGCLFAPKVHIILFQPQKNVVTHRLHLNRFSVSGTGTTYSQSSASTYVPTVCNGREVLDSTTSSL
How it was run: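 HEK cells stably co-expressing GIRK and human mGlu3 (puromycin-selected polyclonal line) were plated overnight and loaded with FluoZin2-AM (330 nM final) for 1 h at RT. Compound (0.3% DMSO final) was preincubated ~1 h at RT, then thallium buffer with a full glutamate concentration-response was added. The 5–15 s fluorescence slope, normalised to vehicle and maximal agonist, was fitted to a four-parameter logistic equation.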

[3] = PET imaging in normal rat brain; assay type: in vivo, Sprague-Dawley rats; settings: unlabeled QCA 1 mg/kg, self-blocking
other mGlu receptors = assay: activity towards other mGlu receptors; settings: test concentration of 30 µM
human mGlu2 = human mGlu2 (Homo sapiens, UniProt Q14416); assay: thallium flux GIRK functional assay, human mGlu2; assay type: cell-based
Chain of human mGlu2 (Q14416 19-872): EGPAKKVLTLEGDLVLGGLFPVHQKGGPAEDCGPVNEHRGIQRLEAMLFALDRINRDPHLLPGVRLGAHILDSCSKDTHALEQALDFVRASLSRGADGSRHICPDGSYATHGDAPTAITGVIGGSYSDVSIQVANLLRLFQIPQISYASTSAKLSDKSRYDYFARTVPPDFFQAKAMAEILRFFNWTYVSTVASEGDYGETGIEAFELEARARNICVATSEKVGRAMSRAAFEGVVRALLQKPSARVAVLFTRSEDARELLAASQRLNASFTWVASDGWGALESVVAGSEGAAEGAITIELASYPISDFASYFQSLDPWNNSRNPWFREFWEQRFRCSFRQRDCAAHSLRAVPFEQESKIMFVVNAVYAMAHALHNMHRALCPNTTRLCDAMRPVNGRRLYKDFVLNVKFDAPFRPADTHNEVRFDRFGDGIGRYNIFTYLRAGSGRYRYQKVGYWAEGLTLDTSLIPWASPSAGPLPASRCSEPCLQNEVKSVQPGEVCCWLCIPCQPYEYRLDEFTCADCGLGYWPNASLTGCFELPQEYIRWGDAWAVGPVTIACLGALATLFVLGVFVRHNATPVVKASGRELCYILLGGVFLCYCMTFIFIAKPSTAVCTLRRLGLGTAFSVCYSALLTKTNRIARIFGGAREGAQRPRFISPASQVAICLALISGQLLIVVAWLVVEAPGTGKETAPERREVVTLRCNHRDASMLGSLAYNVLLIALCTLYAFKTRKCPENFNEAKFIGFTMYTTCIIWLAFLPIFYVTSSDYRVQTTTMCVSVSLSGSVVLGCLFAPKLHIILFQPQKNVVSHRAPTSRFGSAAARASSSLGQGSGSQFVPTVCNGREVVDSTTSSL

[4] = cited from earlier work
mGlu2 [5] = settings: cited from earlier work
mGlu2 [6] = biological target: mGlu2 (Rattus norvegicus, UniProt P31421); assay: in vitro autoradiography on rat brain sections; assay type: binding
Chain of mGlu2 (Rattus norvegicus, UniProt P31421) (P31421 19-872): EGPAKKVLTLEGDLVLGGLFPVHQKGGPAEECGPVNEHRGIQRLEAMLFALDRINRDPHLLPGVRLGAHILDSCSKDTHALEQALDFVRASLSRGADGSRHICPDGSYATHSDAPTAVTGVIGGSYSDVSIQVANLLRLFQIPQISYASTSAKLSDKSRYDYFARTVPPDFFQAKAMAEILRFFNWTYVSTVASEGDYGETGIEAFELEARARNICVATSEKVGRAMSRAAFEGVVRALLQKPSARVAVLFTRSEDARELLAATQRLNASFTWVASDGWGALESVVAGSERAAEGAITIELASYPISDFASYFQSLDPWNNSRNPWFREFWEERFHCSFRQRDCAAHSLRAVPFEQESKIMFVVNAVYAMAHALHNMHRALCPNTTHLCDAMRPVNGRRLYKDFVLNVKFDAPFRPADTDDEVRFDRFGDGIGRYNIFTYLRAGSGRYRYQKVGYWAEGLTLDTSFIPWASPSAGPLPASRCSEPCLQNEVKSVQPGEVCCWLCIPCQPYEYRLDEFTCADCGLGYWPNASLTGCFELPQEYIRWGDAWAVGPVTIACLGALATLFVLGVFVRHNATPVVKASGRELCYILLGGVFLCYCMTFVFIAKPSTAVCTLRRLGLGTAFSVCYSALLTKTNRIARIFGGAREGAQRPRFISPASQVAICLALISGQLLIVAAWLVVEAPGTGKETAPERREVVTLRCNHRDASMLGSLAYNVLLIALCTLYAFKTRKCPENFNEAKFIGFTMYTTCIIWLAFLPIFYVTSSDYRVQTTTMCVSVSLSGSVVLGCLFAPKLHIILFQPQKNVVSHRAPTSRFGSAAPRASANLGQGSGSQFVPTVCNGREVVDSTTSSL

[7] = mice
[8] = rat

SMILES | remaining at 1 h, 2 µM [1] [%] | logP (LogP, shake flask method) | pH stability, percent remaining of the parent molecule ([2]; pH 5.0, 37 °C) [%] | pH stability, percent remaining of the parent molecule ([2]; pH 7.4, 37 °C) [%] | pH stability, percent remaining of the parent molecule ([2]; pH 9.4, 37 °C) [%] | IC50 (human mGlu2) [nM] | selectivity for mGlu2 over mGlu3 (human mGlu3) | also measured
[11CH3]Oc1ccc(C2CCN(c3ccn(CC4CC4)c(=O)c3C#N)CC2)cc1 [[^11C]CMDC, 1-(cyclopropylmethyl)-4-(4-[^11C]methoxyphenyl)-piperidin-1-yl-2-oxo-1,2-dihydropyridine-3-carbonitrile] |  |  |  |  |  |  |  | peak brain uptake [4]: ca. 0.6 SUV
[11CH3]Oc1c(F)ccc(F)c1C1CCN(c2ccn3c(CC4CC4)nnc3c2Cl)CC1 [compound 2] |  |  |  |  |  |  |  | mGlu2 selectivity over the other mGlu receptors (mGlu2 [5]): greater than 350 fold
[11CH3]Oc1ccc(-c2cc(C(N)=O)nc3cc(CN4C(=O)CCC4=O)ccc23)c(F)c1 [[^11C]QCA, 7-((2,5-dioxopyrrolidin-1-yl)methyl)-4-(2-fluoro-4-[^11C]methoxyphenyl) quinoline-2-carboxamide] |  |  |  |  |  |  |  | in vitro specific binding to mGlu2 (mGlu2 [6]): moderate-to-high level of in vitro specific binding; uptake in heart, lungs, liver, pancreas, kidneys and small intestine ([7]; 1 min post injection): > 3 % ID/g; brain uptake, peak value ([7]; at 1 min post injection): 0.42 % ID/g; peak brain uptake in whole brain (PgP/Bcrp; PgP/Bcrp knockout mice): ca. 0.8 SUV; increase of whole brain uptake in PgP/Bcrp knockout vs wild-type mice (PgP/Bcrp; calculated based on area under curve): 130%; peak brain uptake in whole brain (PgP/Bcrp; wild-type mice): ca. 0.3 SUV; unchanged [11C]QCA in brain homogenates ([8]; 5 min post injection): 78%; unchanged [11C]QCA in plasma ([8]; 5 min post injection): 93%; unchanged [11C]QCA in brain homogenates ([8]; 20 min post injection): 41%; unchanged [11C]QCA in plasma ([8]; 20 min post injection): 88%; unchanged [11C]QCA in brain homogenates ([8]; 60 min post injection): 34%; unchanged [11C]QCA in plasma ([8]; 60 min post injection): 79%
NC(=O)c1cc(-c2ccc(OCCF)cc2F)c2ccc(CN3C(=O)CCC3=O)cc2n1 [FEQCA, 7-((2,5-dioxopyrrolidin-1-yl)methyl)-4-(2-fluoro-4-(2-fluoroethoxy)phenyl)quinoline-2-carboxamide] | 70.1 | 1.75 | 98.5 | 53.6 | 59.0 | 130 ± 10 | excellent selectivity for mGlu2 over mGlu3 | 

Second part, led by results:

remaining at 1 h, 2 µM [1] [%] | logP (LogP, shake flask method) | pH stability, percent remaining of the parent molecule ([2]; pH 5.0, 37 °C) [%] | pH stability, percent remaining of the parent molecule ([2]; pH 7.4, 37 °C) [%] | pH stability, percent remaining of the parent molecule ([2]; pH 9.4, 37 °C) [%] | IC50 (human mGlu2) [nM] | SMILES | selectivity for mGlu2 over mGlu3 (human mGlu3) | also measured
64.4 | 1.27 | 97.9 | 50.9 | 46.7 |  | COc1ccc(-c2cc(C(N)=O)nc3cc(CN4C(=O)CCC4=O)ccc23)c(F)c1 [QCA, 7-((2,5-dioxopyrrolidin-1-yl)methyl)-4-(2-fluoro-4-methoxyphenyl)quinoline-2-carboxamide] |  | interaction with major CNS targets (major CNS targets): no significant interaction; effect on glutamate potency or glutamate maximal response (Schild analysis) (human mGlu3; mGlu3, 41 nM-30 µM QCA): no effect; effect of pretreatment on [11C]QCA brain uptake [3]: failed to show significant reduction of brain uptake; activity towards other mGlu receptors (other mGlu receptors): inactive
64.6 | 1.99 | 91.5 | 72.5 | 76.3 | 1080 ± 1300 | NC(=O)c1cc(-c2ccc(OCCCF)cc2F)c2ccc(CN3C(=O)CCC3=O)cc2n1 [FPQCA, 7-((2,5-dioxopyrrolidin-1-yl)methyl)-4-(2-fluoro-4-(3-fluoropropoxy)phenyl)quinoline-2-carboxamide] | excellent selectivity for mGlu2 over mGlu3 | 
